CAL PDZ FP-1: inhibitors of human CAL PDZ peptide binding | inhibition, % at 24.9 µM | Q9HD26 | purified CAL PDZ, TMR-peptide fluorescence polarization, 1 h | 300,000 compounds, 0.92% hits;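 active = mean inhibition of at least 30% with at least half of replicates also reaching 30%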
CAL PDZ FP-2: human CAL PDZ-peptide interaction inhibition. 330,000 compounds, 0.02% hits. Q9HD26. inhibition, % at 20 µM. purified CAL PDZ, TMR-peptide fluorescence polarization, 1 h;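 active = highest replicate inhibition of at least 40%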
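material = purified tagged CAL PDZ domain construct (CerCALP) | buffer or medium = sodium phosphate/NaCl buffer pH 7.4 with TCEP, IgG, Thesit | reagent = TMR-labelled reporter peptide T*-PRC34 bound in PDZ groove | incubation = 1 h room-temperature incubation prior to read | measured by = fluorescence polarization (mP) | evaluation = percent inhibition from loss of millipolarization | control set = unlabelled peptide and DMSO controls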
RAD52 anneal inh: inhibitors of human RAD52 DNA annealing. P43351. recombinant RAD52 DNA annealing, FRET fluorescence. inhibition, % at 18.7 µM. 360,000 compounds, 0.46% hits. AID 651710;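 active = every replicate showing at least 50% inhibition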
Target sequence (P43351 whole entry, looked up): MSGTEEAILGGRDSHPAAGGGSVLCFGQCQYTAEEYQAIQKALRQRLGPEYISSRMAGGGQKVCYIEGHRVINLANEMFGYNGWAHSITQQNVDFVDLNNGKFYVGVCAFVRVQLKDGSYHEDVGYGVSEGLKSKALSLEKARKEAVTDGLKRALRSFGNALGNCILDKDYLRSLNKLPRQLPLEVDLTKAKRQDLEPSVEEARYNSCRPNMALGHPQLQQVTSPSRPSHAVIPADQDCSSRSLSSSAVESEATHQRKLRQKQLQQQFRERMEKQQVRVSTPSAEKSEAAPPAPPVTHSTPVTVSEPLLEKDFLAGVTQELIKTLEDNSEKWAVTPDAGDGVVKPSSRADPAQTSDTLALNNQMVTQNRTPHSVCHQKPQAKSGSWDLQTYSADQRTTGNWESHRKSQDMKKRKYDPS
ERp5 block: blocks human ERp5 reductase activity on insulin | Q15084 | ERp5 insulin aggregation, absorbance 650 nm, 90 min | inhibition, % at 9.99 µM | 350,000 compounds, 0.05% hits | AID 651711;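 active = mean replicate inhibition above about 25%, with every replicate also reaching it, limit read from the data, passing the limit was not always enough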
RAD54 inh: blocks human RAD54 Holliday junction branch migration. FAM/BHQ fluorescence. inhibition, % at 10.4 µM. 360,000 compounds, 0.14% hits. AID 602329;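 active = mean normalized replicate activity at least 40 and at least half of replicates scoring 40 or more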;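 also: inhibitors cause a drop in the FAM fluorescence signal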
PDI inh: inhibitors of human protein disulfide isomerase; 350,000 compounds, 0.052% hits; inhibition, % at 10 µM; PDI insulin aggregation turbidity, A650, 90 min; P07237;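 active = mean inhibition across replicates of 30% or more, whatever share of single replicates reach that level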
Numbers stand for hits; . = inactive; ? = inconclusive; / = not tested or not shown. In the library only some 1% were active in any assay of this set; here they are far more common.

SMILES	CAL PDZ FP-1	CAL PDZ FP-2	RAD52 anneal inh	ERp5 block	RAD54 inh	PDI inh
Cc1ccc2nc(-c3ccccc3)oc(=O)c2c1	.	.	.	.	.	.
c1ccc(-c2oc3ncnc(NCCCn4ccnc4)c3c2-c2ccccc2)cc1	.	.	.	.	.	.
CO[C@@H]1CN(C)C(=O)c2cc(NC(=O)Nc3ccc(Cl)cc3)ccc2OC[C@H](C)NC[C@H]1C	/	/	.	.	.	/
CCC(CN(C)C)Oc1cc(NCc2ccccc2)c2ncn(C(C)C)c2c1 (centres undefined)	.	.	/	/	70	.
Cc1sc2ccccc2c1CNC[C@H]1O[C@@H](n2ccc(N)nc2=O)[C@H](O)[C@@H]1O	/	/	.	.	.	.
C[C@H]1CN([C@@H](C)CO)C(=O)c2cc(NC(=O)C3CCCCC3)ccc2O[C@@H]1CN(C)S(=O)(=O)c1ccc(F)cc1	/	/	.	.	.	/
COc1ccc(S(=O)(=O)Nc2ccc3c(c2)CC(=O)N([C@H](C)CO)C[C@H](C)[C@H](CN(C)Cc2ccc(C(=O)O)cc2)O3)cc1	/	/	.	.	.	/
CO[C@H]1CN(C)C(=O)c2ccc(NC(=O)c3ccc(F)cc3)cc2OC[C@@H](C)N(C(C)=O)C[C@@H]1C	/	/	.	.	.	/
O=C(Nc1cccc2ccccc12)/C(=C/c1ccc([N+](=O)[O-])cc1)NC(=O)c1ccccc1	68	.	/	/	.	.
COc1ccc(NC(=O)N2CC(=O)N3[C@H](C2)[C@H](c2ccc(Br)cc2)[C@@H]3CO)cc1	/	/	.	.	/	/
O=C(CN1C(=O)COc2ccc(Cl)cc21)NCC1CCCO1 (centres undefined)	35	.	.	.	.	.
CN(C)C(=O)C[C@@H]1C[C@H]2c3cc(NC(=O)NC4CCCCC4)ccc3O[C@H]2[C@@H](CO)O1	/	/	.	.	.	/
O=C(C[C@H]1CC[C@@H](NC(=O)C2CCOCC2)[C@H](CO)O1)NCc1ccccc1Cl	/	/	.	.	.	/
CCC[C@@H](CN1CCC[C@H]1CN1C(N)=NC[C@@H]1Cc1ccccc1)N1C[C@@H]([C@H](C)CC)N(CCc2ccc(Cl)c(Cl)c2)C1=N	.	.	/	/	.	.
C[C@H]1CCCCO[C@@H](CN(C)C(=O)Nc2ccccc2)[C@@H](C)CN([C@@H](C)CO)C(=O)c2cc(NC(=O)C3CCCCC3)ccc2O1	/	/	.	.	.	/
COc1ccc(-c2[nH]ncc2CNC(C)CCn2cccn2)cc1F (centres undefined)	51	.	.	.	.	.
Cc1noc(C)c1NC(=O)N(C)C[C@@H]1Oc2ccc(NS(=O)(=O)c3cn(C)cn3)cc2CC(=O)N([C@@H](C)CO)C[C@@H]1C	/	/	.	.	.	/
O=c1[nH]c(CN2CCN(c3ccccc3)CC2)nc2scc(-c3ccccc3)c12	.	.	.	.	.	.
CN(C)C(=O)c1cccc(-c2ccc(C3[C@H]4CNC[C@@H]3N4C(=O)Nc3cccc(Cl)c3)cc2)c1 (some centres undefined)	/	/	.	.	/	/
CO[C@H]1CN(C)C(=O)c2cc(NC(=O)Nc3ccccc3Cl)ccc2OC[C@@H](C)NC[C@@H]1C	/	/	.	.	.	/
C[C@@H]1CCCCO[C@H](CN(C)C(=O)Nc2cccc3ccccc23)[C@H](C)CN([C@H](C)CO)C(=O)c2cc(N(C)C)ccc2O1	/	/	.	.	.	/
Cc1cc2ccccc2n1CCNCc1c(C(=O)N2CCOCC2)nc2ccccn12	82	.	.	.	.	.
CC(C)(C)C(=O)NNC(=O)C1CC1(c1ccccc1)c1ccccc1 (centres undefined)	35	.	.	.	.	.
C[C@@H]1CN([C@@H](C)CO)C(=O)c2cccc(NC(=O)c3nc4ccccc4s3)c2O[C@H]1CN(C)Cc1ccc(C(=O)O)cc1	/	/	.	.	.	/
Nc1nc(SCc2ccccc2)c2ncn(Cc3ccccc3)c2n1	41	.	.	.	.	.
SMILES	CAL PDZ FP-1	CAL PDZ FP-2	RAD52 anneal inh	ERp5 block	RAD54 inh	PDI inh
C[C@H]1CN([C@@H](C)CO)C(=O)c2cc(NC(=O)C3CC3)ccc2O[C@H]1CN(C)C(=O)NC1CCCCC1	/	/	.	.	.	/
O=C(Nc1cccc(Cl)c1)N1C[C@@H]2[C@H](c3ccccc31)[C@H](CO)N2C(=O)c1ccncc1	/	/	.	.	.	/
CCCn1nnnc1NCc1cccc(Cl)c1	80	.	.	.	.	.
COc1ccc(/C=N/Nc2cc(C)nc3ccc(OC)cc23)c(OC)c1	.	45	88	.	95	.
CN(CC(=O)Nc1ccc(F)c(F)c1F)C(=O)c1cc(-c2ccncc2)nc2ccccc12	.	.	.	29	.	.
Cc1cccc(Oc2ccc(N)cc2)c1	.	.	/	/	/	.
Nn1c(SCC(=O)Nc2ccc3c(c2)OCCO3)nnc(CCC(=O)O)c1=O	83	.	.	.	.	.
Nc1cccc(/C=C/c2ccncc2)c1	74	.	.	.	/	.
c1cc2ccc3ccc(-n4cnnn4)c4ccc(c1)c2c34	119	/	/	/	.	.
Cc1noc(C)c1NC(=O)N(C)C[C@@H]1OCCCC[C@H](C)Oc2ccc(NC(=O)c3ccccc3)cc2C(=O)N([C@H](C)CO)C[C@@H]1C	/	/	.	.	.	/
Cc1ccc(C(=O)Nc2cccc(C(=O)N/N=C/c3ccc(F)cc3)c2)cc1	75	.	.	.	.	.
C[C@@H]1CN([C@@H](C)CO)C(=O)c2cc(NS(=O)(=O)c3ccc(Cl)cc3)ccc2O[C@@H]1CN(C)C	/	/	.	.	.	/
N#Cc1cccc(-c2ccc(C3[C@@H]4CN(Cc5cocn5)C[C@H]3N4)cc2)c1 (some centres undefined)	/	/	65	.	/	/
O=C1c2ccccc2-c2onc3ccc(NCc4ccco4)c1c23	.	.	/	/	.	.
CC[C@]12c3[nH]c4cc(CCC(=O)N(C)C)ccc4c3CCN1C(=O)[C@@H](CC(=O)NCCCOC)C[C@@H]2C(=O)N1CCN(C(=O)C2CC2)CC1	32	.	.	.	.	.
O=C(CNC(=O)c1cccc(F)c1)N/N=C/c1cccnc1	.	.	.	.	.	.
C[C@@H]1CCCCO[C@H](CN(C)CC2CC2)[C@H](C)CN([C@H](C)CO)C(=O)c2cc(NC(=O)c3ccncc3)ccc2O1	/	/	.	.	.	/
CC(C)(CN1CCCC1)NC(=O)C1CCC(=O)N(CCCN2CCOCC2)C1 (centres undefined)	91.9	.	.	.	.	.
N#Cc1cccc(-c2ccc(C3[C@@H]4CN(C(=O)Nc5ccc6c(c5)OCO6)C[C@H]3N4)cc2)c1 (some centres undefined)	/	/	55	.	/	/
COc1ccccc1-c1cnc2c(c1)C(=O)N([C@H](C)CO)C[C@H](C)[C@H](CN(C)CC1CCOCC1)O2	/	/	.	.	.	/
COc1cccc(NC(=O)N(C)C[C@@H]2OCc3ccccc3-c3c(n(C)c4ccccc34)C(=O)N([C@@H](C)CO)C[C@@H]2C)c1	/	/	.	.	.	/
COc1ccc2c3c([nH]c2c1)[C@H](CO)N(C(=O)C1CC1)CC31CN(C(=O)NC(C)C)C1	/	/	.	.	/	/
C[C@@H]1CN([C@@H](C)CO)S(=O)(=O)c2ccc(C#CC(C)(C)O)cc2O[C@H]1CN(C)CC1CCCC1	/	/	.	.	.	/
C[C@@H]1O[C@@H](Oc2c(-c3cc(O)c(O)c(O)c3)oc3cc(O)cc(O)c3c2=O)[C@H](O)[C@H](O)[C@H]1O	.	.	.	.	.	47
COc1ccc(N(CC(=O)NCCSC2CCCCC2)S(=O)(=O)c2ccccc2)c(OC)c1	.	.	.	.	.	?

High-throughput results as filed in PubChem BioAssay.
